For one experiment, the system named is Klebsiella aerogenes. Kind of experiment: Antimicrobial activity against Klebsiella aerogenes A. The format is functional. Put shortly: (§1)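 MIC by blood agar screen: DST agar with 10% defibrinated horse blood; inocula were undiluted overnight broth cultures; plates incubated aerobically overnight at 37°.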
The subject of experiment [1] is Escherichia coli. Description: Antimicrobial activity against Escherichia coli ESS. The format is functional. Put shortly: as §1
Experiment [2] has as its system Escherichia coli. Kind of experiment: Antimicrobial activity against Escherichia coli DCO. Format: functional. In a few lines: as §1
The subject of a further experiment is Proteus mirabilis. Description: Antimicrobial activity against Proteus mirabilis C977. Format: functional. Put shortly: as §1
The subject of experiment [3] is Rattus norvegicus. Description: Antiulcerogenic activity in stress-induced Wistar rat assessed as protection from ulcer at 25 mg/kg, po. Format: functional.
Another experiment concerns Acinetobacter lwoffii. Description: Antimicrobial activity against Acinetobacter lwoffii BRL 2400. Format: functional. In a few lines:
as §1

In experiment [4] the test system is Staphylococcus aureus. Kind of experiment: Antimicrobial activity against Staphylococcus aureus V573. The format is functional. In a few lines: as §1
The next experiment deals with Streptococcus pyogenes. Description: Antimicrobial activity against Streptococcus pyogenes CN10. The format is functional. Put shortly:
as §1

For experiment [5], the system named is Staphylococcus aureus. Kind of experiment: Antimicrobial activity against Staphylococcus aureus Oxford NCTC 6571. The format is functional. In a few lines: as §1
In another experiment the test system is Streptococcus sanguinis. Description: Antimicrobial activity against Streptococcus sanguis ATCC 10556. Format: functional. Put shortly:
as §1

Another experiment has as its system Citrobacter freundii. Description: Antimicrobial activity against Citrobacter freundii ES. Format: functional. Put shortly:
as §1

Another experiment relates to Pseudomonas aeruginosa. Description: Antimicrobial activity against Pseudomonas aeruginosa 1771P. Format: functional. In a few lines: as §1
For another experiment, the system named is Micrococcus luteus. Kind of experiment: Antimicrobial activity against Sarcina lutea ATCC 8740. The format is functional. Put shortly: as §1
Experiment [6] relates to Escherichia coli. Kind of experiment: Antimicrobial activity against Escherichia coli 10418. Format: functional. In a few lines:
as §1

The next experiment deals with Priestia megaterium. Kind of experiment: Antimicrobial activity against Bacillus megaterium NCIB 9376. The format is functional. Put shortly: as §1
Experiment [7] concerns Rattus norvegicus. Kind of experiment: Antiulcerogenic activity in stress-induced Wistar rat assessed as protection from ulcer at 10 mg/kg, po. Format: functional.
The subject of a further experiment is Enterobacter cloacae. Kind of experiment: Antimicrobial activity against Enterobacter cloacae N1. The format is functional. Put shortly:
as §1

Another experiment deals with Salmonella typhimurium. Kind of experiment: Antimicrobial activity against Salmonella Typhimurium CT10. The format is functional, Salmonella enterica subsp. enterica serovar Typhimurium. As to conditions: Salmonella enterica. In a few lines:
as §1

For another experiment, the system named is Cryptococcus neoformans. Description: Antimicrobial activity against Cryptococcus neoformans. Format: functional. In a few lines: (§2)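 Microtiter MIC with twofold dilutions in defined (Yeast Nitrogen Base + 1% glucose) and complex (Sabouraud's glucose) broth; compound from DMSO stock, final DMSO <1%; inocula 10^3 and 10^5 cells/ml; incubated 2 days at 37°.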

Another experiment has as its system Corynebacterium xerosis. Description: Antimicrobial activity against Corynebacterium xerosis NCTC 9755. Format: functional. Put shortly:
as §1

In the next experiment the test system is Aspergillus niger. Kind of experiment: Antimicrobial activity against Aspergillus niger at […] after 2 days by tube dilution method. Format: functional, organism-based. In a few lines: (§3)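 Tube dilution MIC in defined medium (Yeast Nitrogen Base + 1% glucose) and complex medium (Sabouraud's glucose broth); compound dissolved in DMSO, final DMSO <1%; tenfold dilutions 100 to 0.1 μg/ml; inoculum 10^4 spores/ml; 2 days at 37°.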

Experiment [8] concerns Trichophyton mentagrophytes. Description: Antimicrobial activity against Trichophyton mentagrophytes at 128 ug/ml after 11 days by twofold dilution method. The format is functional, organism-based.
In a further experiment the test system is Candida parapsilosis. Kind of experiment: Antimicrobial activity against Candida parapsilosis at 128 ug/ml after 2 days by twofold dilution method. Format: functional, organism-based. In a few lines:
as §2

For the next experiment, the system named is Aspergillus fumigatus. Description: Antimicrobial activity against Aspergillus fumigatus at […] after 2 days by tube dilution method. The format is functional, organism-based. Put shortly:
as §3

In the next experiment the test system is Trichophyton rubrum. Kind of experiment: Antimicrobial activity against Trichophyton rubrum at 128 ug/ml after 11 days by twofold dilution method. The format is functional, organism-based.
In experiment [9] the test system is Rattus norvegicus. Kind of experiment: Antiulcerogenic activity in stress-induced Wistar rat assessed as protection from ulcer at 5 mg/kg, po. Format: functional.
A further experiment relates to Candida albicans. Description: Antimicrobial activity against Candida albicans at 128 ug/ml after 2 days by twofold dilution method. The format is functional, organism-based. Put shortly:
as §2

Structures are written as SMILES. Converted amounts (≈) assume the structure as drawn. The source made the active and inactive calls. The rule behind the calls is not given here.

The term MIC denotes the lowest concentration that inhibits growth of the organism. Read a high MIC as weaker potency. With `CC(C)CC(NC(=O)C(O)C(O)C(N)CCCNC(=N)N)C1Cc2cccc(O)c2C(=O)O1` (stereo unspecified) [XENOCOUMACIN 1], the MIC against Klebsiella aerogenes was greater than 100 µg/mL; against Escherichia coli [1], 0.5 µg/mL (≈ 1.07 µM); with Escherichia coli [2], 10 µg/mL (≈ 21.5 µM); in the experiment with Proteus mirabilis it was greater than 100 µg/mL; in the experiment on Acinetobacter lwoffii, 2.5 µg/mL (≈ 5.37 µM); in the experiment with Staphylococcus aureus [4], 25 µg/mL (≈ 53.7 µM). In addition, the MIC against Streptococcus pyogenes is 1 µg/mL (≈ 2.15 µM); in the experiment on Staphylococcus aureus [5], 10 µg/mL (≈ 21.5 µM); against Streptococcus sanguinis, 10 µg/mL (≈ 21.5 µM); against Citrobacter freundii, greater than 100 µg/mL; against Pseudomonas aeruginosa, greater than 100 µg/mL; against Micrococcus luteus it was 1 µg/mL (≈ 2.15 µM). For the same compound, the MIC in the experiment with Escherichia coli [6] is 2.5 µg/mL (≈ 5.37 µM); in the experiment on Priestia megaterium, 2.5 µg/mL (≈ 5.37 µM); against Enterobacter cloacae, greater than 100 µg/mL; against Salmonella typhimurium, greater than 100 µg/mL; against Cryptococcus neoformans, 0.125 µg/mL (≈ 0.268 µM); against Corynebacterium xerosis, 1 µg/mL (≈ 2.15 µM). For the same compound, the Activity in the experiment on Rattus norvegicus [3] amounted to 74%; in the experiment with Rattus norvegicus [7], 8%.

Regarding `CC(C)CC(NC(=O)C(O)C(O)C1CCCN1)C1Cc2cccc(O)c2C(=O)O1` (stereo unspecified) [XENOCOUMACIN 2], the MIC against Klebsiella aerogenes was greater than 100 µg/mL; in the experiment on Escherichia coli [1] it was 2.5 µg/mL (≈ 6.15 µM); in the experiment with Escherichia coli [2], greater than 100 µg/mL; against Proteus mirabilis, greater than 100 µg/mL; in the experiment with Acinetobacter lwoffii, 5 µg/mL (≈ 12.3 µM); against Staphylococcus aureus [4], greater than 100 µg/mL. The MIC was 5 µg/mL (≈ 12.3 µM) in the experiment on Streptococcus pyogenes; 5 µg/mL (≈ 12.3 µM) against Staphylococcus aureus [5]; 10 µg/mL (≈ 24.6 µM) in the experiment with Streptococcus sanguinis; greater than 100 µg/mL against Citrobacter freundii; greater than 100 µg/mL with Pseudomonas aeruginosa; 5 µg/mL (≈ 12.3 µM) with Micrococcus luteus. The MIC in the experiment with Escherichia coli [6] was 50 µg/mL (≈ 123 µM); in the experiment on Priestia megaterium it was 5 µg/mL (≈ 12.3 µM); in the experiment with Enterobacter cloacae it was greater than 100 µg/mL; with Salmonella typhimurium it was greater than 100 µg/mL; in the experiment on Corynebacterium xerosis, 5 µg/mL (≈ 12.3 µM). Besides, the outcome (in the experiment with Aspergillus niger; in experiment [8]; in the experiment on Candida parapsilosis; with Aspergillus fumigatus; in the experiment with Trichophyton rubrum; in the experiment with Candida albicans) was inactive. The Activity turned out to be 70% in the experiment with Rattus norvegicus [3], 61% with Rattus norvegicus [7] and 26% in the experiment with Rattus norvegicus [9].
